Measured values: ChEMBL document CHEMBL3860048 (J Med Chem, 2016)
pEC50: −log10 of the molar value. The source made the active and inactive calls. The calls are words filed in the database; no cut-off is given here.

Tests used:
Rattus norvegicus [1] = test: Inhibition of testosterone levels in CD(SD) rat assessed as plasma testosterone level <0.04 ng/ml at 0.1 nmol/hr, sc administered continuously for 6 days through alzet osmotic pump measured after 6 days by radio-immunoassay; type: functional, organism-based
Rattus norvegicus [2] = test: Inhibition of testosterone levels in Crl:CD(SD) rat plasma assessed as plasma testosterone level <0.04 ng/ml at 30 pmol/hr, sc administered as continuous dosing through alzet osmotic pump for 1 week by radio-immunoassay; type: functional, organism-based
In short: (§1)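 Peptide dissolved in 50% DMSO at 3, 10, 30 or 100 µM, loaded into ALZET osmotic pumps for 3 to 100 pmol/h. Pumps implanted sc in 5 Crl:CD(SD) male rats. Plasma testosterone measured by RIA after 1 or 4 weeks. Values below the 0.04 ng/mL detection limit were treated as 0.04. Count of rats below the limit.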

Rattus norvegicus [3] = test: Inhibition of testosterone levels in Crl:CD(SD) rat plasma assessed as plasma testosterone level <0.04 ng/ml at 100 pmol/hr, sc administered as continuous dosing through alzet osmotic pump for 1 week by radioimmunoassay; type: functional, organism-based; in short: as §1
Rattus norvegicus [4] = test: Inhibition of testosterone levels in Crl:CD(SD) rat plasma assessed as plasma testosterone level <0.04 ng/ml at 100 pmol/hr, sc administered as continuous dosing through alzet osmotic pump for 4 weeks by radioimmunoassay; type: functional, organism-based; in short: as §1
[5] = Cmax in Sprague-Dawley rat plasma at 1 mg/kg, sc by LC/MS analysis; type: ADME, organism-based; design: dose 1 mg/kg, route subcutaneous
In short: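 Single subcutaneous 1 mg/kg dose to SD rats (n=3 per group). Plasma drawn at 5, 10, 15, 30 min and 1, 2, 4, 8, 24 h. Proteins removed with 0.2% formic acid/methanol (1:4, v/v) plus acetonitrile, centrifuged, supernatant diluted in 0.4% aqueous formic acid, then measured by LC/MS. Noncompartmental analysis per rat, mean ± SD.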

[6] = Solubility of the compound in water at 20 mg/ml; type: physicochemical; conditions: buffer
[7] = Inhibition of testosterone levels in sc dosed Crl:CD(SD) rat plasma assessed as compound dosing causing plasma testosterone level <0.04 ng/ml in all tested animals administered as continuous dosing through alzet osmotic pump for 1 to 4 weeks by radio-immunoassay; type: functional
[8] = Conformational changes of the compound in distilled water assessed as decrease in beta-sheet content at 0.1 mg/ml by preliminary circular dichroism analysis; design: scale not given: the % may be the effect or the level left
KiSS-1 receptor [9] = biological target: KiSS-1 receptor (Homo sapiens, UniProt Q969F8); test: Agonist activity at human KISS1R expressed in CHO/dhfr cells assessed as increase in intracellular Ca2+ levels measured for 180 secs by Fluo 3-AM dye based FLIPR assay; type: functional, cell-based
KiSS-1 receptor (Homo sapiens, UniProt Q969F8), sequence (Q969F8 whole entry): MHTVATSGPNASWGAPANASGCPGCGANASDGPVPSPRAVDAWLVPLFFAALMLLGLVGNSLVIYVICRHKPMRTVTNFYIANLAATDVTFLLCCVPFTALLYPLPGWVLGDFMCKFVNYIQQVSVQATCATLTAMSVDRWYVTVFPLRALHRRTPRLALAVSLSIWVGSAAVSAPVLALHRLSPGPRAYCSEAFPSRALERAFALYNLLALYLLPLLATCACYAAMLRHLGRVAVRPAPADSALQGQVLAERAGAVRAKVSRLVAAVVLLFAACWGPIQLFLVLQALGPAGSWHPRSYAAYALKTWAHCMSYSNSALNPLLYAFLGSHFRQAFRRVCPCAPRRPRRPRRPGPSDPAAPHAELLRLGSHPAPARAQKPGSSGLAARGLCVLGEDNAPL
In short: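 CHO cells expressing human KISS1R; FLIPR recording of ligand-induced [Ca2+]i rise over time. Maximum response taken and expressed as percent of the response to a maximal concentration of metastin(45-54). EC50 = concentration giving half-maximal mobilization, from nonlinear regression of smoothed data. Reported as ratio to the metastin(45-54) EC50.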

KiSS-1 receptor [10] = biological target: KiSS-1 receptor (Rattus norvegicus, UniProt Q924U1); test: Agonist activity at rat KISS1R expressed in CHO/dhfr cells assessed as increase in intracellular Ca2+ levels measured for 180 secs by Fluo 3-AM dye based FLIPR assay; type: functional, cell-based
KiSS-1 receptor (Rattus norvegicus, UniProt Q924U1), sequence (Q924U1 whole entry): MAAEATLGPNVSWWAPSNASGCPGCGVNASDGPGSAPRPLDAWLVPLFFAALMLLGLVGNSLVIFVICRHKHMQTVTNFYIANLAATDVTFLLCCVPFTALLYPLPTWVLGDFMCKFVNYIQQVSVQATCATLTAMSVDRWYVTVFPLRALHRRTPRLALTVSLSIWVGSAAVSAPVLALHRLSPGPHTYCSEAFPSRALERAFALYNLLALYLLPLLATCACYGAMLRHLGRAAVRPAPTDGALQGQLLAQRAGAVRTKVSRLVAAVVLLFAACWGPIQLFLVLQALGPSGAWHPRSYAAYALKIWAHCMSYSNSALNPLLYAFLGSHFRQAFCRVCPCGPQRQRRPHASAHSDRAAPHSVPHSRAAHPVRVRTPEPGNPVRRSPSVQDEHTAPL

Rattus norvegicus [11] = test: Inhibition of testosterone levels in CD(SD) rat assessed as plasma testosterone level <0.04 ng/ml at 0.01 nmol/hr, sc administered continuously for 6 days through alzet osmotic pump measured after 6 days by radio-immunoassay; type: functional, organism-based

SMILES | Cmax [5] [µg/mL] | solubility [6] | pEC50 (KiSS-1 receptor [9]) | pEC50 (KiSS-1 receptor [10]) | inhibition (Rattus norvegicus [1]) | inhibition (Rattus norvegicus [2]) | inhibition (Rattus norvegicus [3]) | inhibition (Rattus norvegicus [4]) | MED [7] [pmol/h] | Activity [8] [%] | inhibition (Rattus norvegicus [11])
CNC(=N)NCCC[C@H](NC(=O)[C@H](CC(C)C)NC(=O)NNC(=O)[C@H](Cc1ccccc1)NC(=O)[C@@H](NC(=O)[C@H](CC(N)=O)NC(=O)[C@@H](Cc1c[nH]c2ccccc12)NC(=O)[C@@H](Cc1ccc(O)cc1)NC(C)=O)[C@@H](C)O)C(=O)N[C@@H](Cc1c[nH]c2ccccc12)C(N)=O | 0.1 | Soluble |  |  | Active | Active | Active | Active | 100 | 34.8 | 
CNC(=N)NCCC[C@H](NC(=O)[C@H](CC(C)C)NC(=O)NNC(=O)[C@H](Cc1ccccc1)NC(=O)[C@@H](NC(=O)[C@H](CC(N)=O)NC(=O)[C@@H]1CCCN1C(=O)[C@@H](Cc1ccc(O)cc1)NC(C)=O)[C@@H](C)O)C(=O)N[C@@H](Cc1c[nH]c2ccccc12)C(N)=O |  |  | 9.32 | 8.03 |  |  |  |  |  |  | Active
CNC(=N)NCCC[C@H](NC(=O)[C@H](CC(C)C)NC(=O)NNC(=O)[C@H](Cc1ccccc1)NC(=O)[C@@H](NC(=O)[C@H](CC(N)=O)NC(=O)[C@H](Cc1c[nH]c2ccccc12)NC(=O)[C@@H](Cc1ccc(O)cc1)NC(C)=O)[C@@H](C)O)C(=O)N[C@@H](Cc1c[nH]c2ccccc12)C(N)=O |  | Insoluble | 9.21 | 8.32 |  |  |  |  |  |  | Active

More lines, main results first:

Cmax [5] [µg/mL] | solubility [6] | pEC50 (KiSS-1 receptor [9]) | pEC50 (KiSS-1 receptor [10]) | SMILES | inhibition (Rattus norvegicus [1]) | inhibition (Rattus norvegicus [2]) | inhibition (Rattus norvegicus [3]) | inhibition (Rattus norvegicus [4]) | MED [7] [pmol/h] | Activity [8] [%] | inhibition (Rattus norvegicus [11])
 |  | 8.44 | 7.74 | CNC(=N)NCCC[C@H](NC(=O)[C@H](CC(C)C)NC(=O)NNC(=O)[C@H](Cc1ccccc1)NC(=O)[C@@H](NC(=O)[C@H](CC(N)=O)NC(=O)[C@@H](CCCCN)NC(=O)[C@@H](Cc1ccc(O)cc1)NC(C)=O)[C@@H](C)O)C(=O)N[C@@H](Cc1c[nH]c2ccccc12)C(N)=O | Active |  |  |  |  |  | 
 |  | 7.66 | 7.40 | CNC(=N)NCCC[C@H](NC(=O)[C@H](CC(C)C)NC(=O)NNC(=O)[C@H](Cc1ccccc1)NC(=O)[C@@H](NC(=O)[C@H](CC(N)=O)NC(=O)[C@@H](CCC(=O)O)NC(=O)[C@@H](Cc1ccc(O)cc1)NC(C)=O)[C@@H](C)O)C(=O)N[C@@H](Cc1c[nH]c2ccccc12)C(N)=O | Active |  |  |  |  |  | 
